High-throughput results from PubChem.
This is a sample that favours compounds with a hit; in the whole collection about 1.9% have one here.
Runt-SMMHC FRET: inhibitors of human RUNX1 Runt domain binding to CBFb-SMMHC; Q01196+Q13951; AID 1434; actives 0.74% (n = 220,000); Cerulean-Runt/Venus-CBFb-SMMHC FRET ratio 530/480, 1 h; inhibition, % at 20 µM;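 active = mean inhibition across duplicate retests at 20 µM reaching about 50%, limit read from the data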;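 also: inhibitors lower the FRET ratio by blocking Runt binding to CBFb-SMMHC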
TbHK1 inh: blocks Trypanosoma brucei hexokinase 1 activity. inhibition, % at 10 µM. actives 0.11% (n = 220,000). recombinant TbHK1, G6PDH-coupled NADH A340;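 active = inhibition of 50% or more in the single-dose primary screen; inactive = inhibition below 50%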
RanGTP-Imp inh: disruptors of Ran-importin-beta complex formation – biochemical, FRET, CFP-Ran, YFP-importin-beta, homogeneous, primary screen. actives 1.1% (n = 300,000). cell-free CFP-Ran/YFP-importin-beta FRET ratio. inhibition, % (concentration not given with the values);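 active = more than half of the replicate wells show a fall in the fluorescence ratio signal beyond about 16%, limit read from the data, passing the limit was not always enough; inconclusive = exactly half of the replicate wells pass the set limit; inactive = fewer than half of replicates pass the limit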
Runt-CBFb FRET: inhibitors of human RUNX1 Runt domain binding to CBFb; Q01196+Q13951; Cerulean-Runt/Venus-CBFb FRET ratio 530/480, 1 h; inhibition, % at 20 µM; actives 0.46% (n = 220,000); AID 1496;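 active = inhibition over about 50% at 20 µM in the single-dose screen, limit read from the data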
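Schedule: protein complex preformed 1 h, compound exposure 1 h, room temperature, dark; test system: Cerulean-labeled Runt domain protein; amount: 100 nM per protein; buffer or medium: Tris 50 mM pH 7.5, KCl, K2SO4, 0.01% BSA; read-out: loss of energy transfer signal; detection: FRET fluorescence; controls: 5 µM unlabeled CBFb as full-inhibition high control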
Hck-Nef inh: human Hck-Nef kinase inhibition; P08631; Recombinant Hck-YEEI plus Nef, Z-Lyte FRET kinase assay; inhibition, % at 20 µM; actives 0.68% (n = 220,000); AID 463187;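 active = Hck-Nef kinase inhibition above about 50%, limit read from the data; inactive = inhibition below that limit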
Target sequence (P08631 whole entry, looked up): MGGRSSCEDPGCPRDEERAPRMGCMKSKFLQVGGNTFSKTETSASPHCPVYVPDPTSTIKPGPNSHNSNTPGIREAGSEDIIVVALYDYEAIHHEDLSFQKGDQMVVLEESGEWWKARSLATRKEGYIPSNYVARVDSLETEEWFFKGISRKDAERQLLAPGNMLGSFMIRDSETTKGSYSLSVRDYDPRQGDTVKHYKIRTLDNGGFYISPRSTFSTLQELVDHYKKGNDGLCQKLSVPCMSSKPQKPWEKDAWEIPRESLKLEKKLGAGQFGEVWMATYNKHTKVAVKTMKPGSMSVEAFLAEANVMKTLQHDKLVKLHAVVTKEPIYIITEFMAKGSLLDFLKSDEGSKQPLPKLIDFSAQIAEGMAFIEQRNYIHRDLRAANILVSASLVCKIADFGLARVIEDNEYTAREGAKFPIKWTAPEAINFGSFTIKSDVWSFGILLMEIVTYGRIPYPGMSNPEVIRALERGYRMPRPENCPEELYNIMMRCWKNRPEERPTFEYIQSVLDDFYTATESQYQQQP
Hck-Nef confirm: Hck-Nef kinase inhibition, confirmation. shares compounds with Hck-Nef inh. AID 463188. actives 28% (n = 1,300). Recombinant Hck-YEEI:Nef, Z-Lyte FRET kinase assay. calls only at 10 µM;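 active = average inhibition of at least 50%, with Z-scores no higher than 3 in both the phospho-tyrosine peptide and fluorescence counterscreens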
A number is an active result; i = inactive; ? = inconclusive; nt = not tested or not shown; + = active, no number.

SMILES	Runt-SMMHC FRET	TbHK1 inh	RanGTP-Imp inh	Runt-CBFb FRET	Hck-Nef inh	Hck-Nef confirm
Cc1ccc(C2C(C(=O)c3cccs3)=C(O)C(=O)N2CCN2CCOCC2)o1 (stereo not drawn)	i	i	i	i	i	nt
Cc1c(O)ccc2c(CN(C)Cc3ccccc3)cc(=O)oc12	81	i	23	i	i	nt
O=C(OCc1c(Cl)cccc1Cl)c1cccnc1Cl	i	i	i	i	i	nt
O=C(O)c1cc(-c2ccc(/C=C3/SC(=S)N(Cc4ccccc4)C3=O)o2)ccc1Cl	i	i	nt	i	140.9	+
O=C(CSc1nnc(SCc2ccccc2)s1)N/N=C/c1c[nH]c2ccccc12	i	i	i	nt	95.3	+
CN1CC=C2C(C#N)=C(N)C(C#N)(C#N)[C@H](c3cccc(Cl)c3)C2C1 (stereo partly drawn)	58	i	45	i	i	nt
NS(=O)(=O)c1ccc(-c2ccc(/C=C3\NC(=S)NC3=O)o2)cc1	nt	nt	i	nt	nt	nt
Cc1ccc2cc(C#N)c(N3CCCN(S(=O)(=O)c4ccccc4)CC3)nc2c1	i	i	?	i	i	nt
COc1ccccc1Oc1ccc2c(c1)C(=O)N(c1ccc(Br)c3cccnc13)C2=O	i	i	i	i	i	nt
Cc1ccc(CNC(=O)c2cc3c(=O)n4cccc(C)c4nc3n(CC3CCCO3)c2=N)cc1 (stereo not drawn)	i	nt	nt	i	nt	nt
CCCCn1c(=O)cc(C)n(-c2ccccc2)c1=O	nt	nt	i	nt	nt	nt
Cc1nn(CC(=O)NNC(=O)c2ccccc2F)c([N+](=O)[O-])c1Br	i	i	i	i	i	nt
COc1ccc(Cl)cc1N1C(=O)C2CCCN2C1c1ccc(F)cc1 (stereo not drawn)	i	i	i	i	i	nt
CCOC(=O)c1c(NC(=O)C2CCCO2)sc(C(=O)OC(C)(C)C)c1C (stereo not drawn)	i	i	i	i	67.6	i
Cc1ccc(NS(=O)(=O)c2ccc(C(=O)N3CCN(c4ccccn4)CC3)cc2)cc1	i	i	i	i	80.1	i
O=C(CCc1nnc(COc2ccccc2)o1)NCc1ccc(Cl)s1	i	i	i	i	i	nt
O=C(CCl)NC(=O)NC12CC3CC(CC(C3)C1)C2	i	i	i	i	i	nt
c1ccc2[nH]c(NCCCN3CCOCC3)nc2c1	i	i	i	i	i	nt
O=c1[nH][nH]c2c(N=Cc3ccccc3O)ccc(F)c12	i	i	nt	i	60	i
COC(=O)c1c(N)n(-c2ccc(N3CCOCC3)cc2)c2nc3ccccc3nc12	i	nt	nt	i	nt	nt
CCn1cc(C(=O)N[C@@H](CCSC)C(=O)NC(C)(C)CO)c(=O)c2cc3c(cc21)OCO3	nt	nt	i	nt	nt	nt
Nc1c(C(=O)N/N=C/c2ccccc2)cnn1-c1ccccc1	i	i	i	i	67.9	i
CC(NC(=O)COC(=O)Cc1ccc(-c2ccccc2)cc1)c1ccccc1 (stereo not drawn)	i	i	i	i	i	nt
COc1ccc(C(=O)Nc2cccc(-c3cc4ccccc4oc3=O)c2)cc1[N+](=O)[O-]	i	i	nt	i	96.3	+
